Consider 22 compounds from ChEMBL document CHEMBL3785037, “Compound profiling and 3D-QSAR studies of hydrazone derivatives with activity against intracellular Trypanosoma cruzi” (Bioorg Med Chem, 2016).

Data set [1] in a line: Cytotoxicity against mouse NIH/3T3 cells after 4 days by CellTiter-Glo luminiscence assay. It counts as cell-based, NIH3T3. The conditions noted are these: read-out: TC50. Put shortly:
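Mouse embryonic fibroblasts were seeded at 1x10^3 cells/well onto pre-dispensed compounds (top concentration 100 μM) for 4 days at 37 °C, 5% CO2. Controls were 0.5% DMSO (100% viable) and amphotericin B 50 μM (100% toxicity). Viability was measured as ATP by CellTiter-Glo luminescence at room temperature. TC50 was obtained by nonlinear regression.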

In a further data set the test system is HepG2. Description: Cytotoxicity against human HepG2 cells 48 hrs by CellTiter-Glo luminiscence assay. Type of data set: functional. The conditions noted are these: HepG2, 48 h, read-out: TC50 (the source's name). The gist of the method:
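Human hepatoma cells were plated at 3,000 cells/well onto pre-dispensed compounds, handled as for the fibroblast assay, and incubated 48 h at 37 °C, 5% CO2. ATP-based viability was read by CellTiter-Glo luminescence after room-temperature incubation. TC50 was obtained by nonlinear regression.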

In a further data set the test system is Trypanosoma cruzi. Description: Antitrypanosomal activity against intracellular amastigotes stage of recombinant Trypanosoma cruzi Tulahuen expressing beta galactosidase infected in NIH/3T3 cells assessed as growth inhibition after 4 days by HTS-ready assay. The conditions noted are these: NIH3T3, 96 h. It counts as functional, organism-based. Put shortly:
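NIH-3T3 fibroblasts were mixed 1:1 with β-galactosidase-expressing Tulahuen trypomastigotes from LLC-MK2 culture supernatants, at 1x10^3 cells/well, onto pre-dispensed compounds (50 to 0.00085 μM, DMSO ≤0.5%). Cultures were held 4 days at 37 °C, 5% CO2. Resorufin-β-D-galactopyranoside (5 µM in PBS with Igepal) was added for 4 h at room temperature, and fluorescence was read at 531/595 nm. Untreated parasites served as negative control.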

In the case of `NC(=S)N/N=C/CSc1ccccc1`, in data set [1], the CC50 at 96 h was 3550 nM. Besides, the CC50 in the data set on HepG2 is more than 100000 nM. The IC50 in the data set with Trypanosoma cruzi (read-out: IC50) and in the data set with Trypanosoma cruzi (read-out: pIC50 (converted)) was 9330 nM throughout.
For `C/C(=N\Nc1nc(-c2ccccc2)cs1)c1ccccn1`, the CC50 at 96 h in data set [1] stood at 3890 nM. Moreover, in the data set on HepG2, the CC50 turned out to be 91200 nM. The IC50 with Trypanosoma cruzi (read-out: IC50) and with Trypanosoma cruzi (read-out: pIC50 (converted)) was 1120 nM in each case.
Turning to `O=[N+]([O-])c1ccc(-c2csc(N/N=C/c3ccccn3)n2)cc1`, the CC50 at 96 h in data set [1] is more than 50100 nM. The CC50 in the data set with HepG2 is more than 100000 nM. Moreover, the IC50 in the data set with Trypanosoma cruzi (read-out: IC50) is 11000 nM.
Consider `C(=N\Nc1nc(-c2ccccc2)cs1)/c1ccccn1`, for which the CC50 at 96 h in data set [1] was found to be 17000 nM. Moreover, in the data set on HepG2, the CC50 was more than 100000 nM. Also, the IC50 with Trypanosoma cruzi (read-out: IC50) and in the data set on Trypanosoma cruzi (read-out: pIC50 (converted)) was 2190 nM each time.
Regarding `Cc1ccc(-c2csc(N/N=C/c3ccccn3)n2)cc1`, the CC50 at 96 h in data set [1] came out at 43600 nM. The CC50 in the data set with HepG2 was more than 100000 nM. Also, the IC50 in the data set on Trypanosoma cruzi (read-out: IC50) and in the data set on Trypanosoma cruzi (read-out: pIC50 (converted)) was 2630 nM in each case.
`Brc1ccc(-c2csc(N/N=C/c3ccccn3)n2)cc1`: the CC50 at 96 h in data set [1] turned out to be 14100 nM. Also, the CC50 in the data set with HepG2 is more than 100000 nM. For the same compound, the IC50 in the data set on Trypanosoma cruzi (read-out: IC50) and in the data set with Trypanosoma cruzi (read-out: pIC50 (converted)) was 2240 nM throughout.
`Cc1sc(N/N=C/c2ccccn2)nc1-c1ccc(Br)cc1`: in data set [1], the CC50 at 96 h was 18600 nM. Moreover, the CC50 in the data set with HepG2 is more than 100000 nM. Moreover, the IC50 in the data set on Trypanosoma cruzi (read-out: IC50) and with Trypanosoma cruzi (read-out: pIC50 (converted)) was 1380 nM throughout.
For the compound `Fc1ccc(-c2csc(N/N=C/c3ccccn3)n2)cc1`, in data set [1], the CC50 at 96 h was more than 50100 nM. In addition, in the data set on HepG2, the CC50 is 18200 nM. The IC50 in the data set with Trypanosoma cruzi (read-out: IC50) and in the data set with Trypanosoma cruzi (read-out: pIC50 (converted)) was 2290 nM throughout.
As for `COc1ccc(-c2csc(N/N=C/c3ccccn3)n2)cc1`, the CC50 at 96 h in data set [1] came out at 11500 nM. In the data set with HepG2, the CC50 was more than 100000 nM. Further, the IC50 with Trypanosoma cruzi (read-out: IC50) and in the data set with Trypanosoma cruzi (read-out: pIC50 (converted)) was 2690 nM in each case.
Regarding `Clc1ccc(-c2csc(N/N=C/c3ccccn3)n2)c(Cl)c1`, the CC50 at 96 h in data set [1] was 14400 nM. In the data set on HepG2, the CC50 was more than 100000 nM. The IC50 in the data set on Trypanosoma cruzi (read-out: IC50) and in the data set with Trypanosoma cruzi (read-out: pIC50 (converted)) was 1050 nM throughout.
Consider `Clc1ccc(-c2csc(N/N=C/c3ccccn3)n2)cc1Cl`, for which the CC50 at 96 h in data set [1] amounted to 10700 nM. Further, the CC50 with HepG2 was more than 100000 nM. The results for the IC50 in the data set with Trypanosoma cruzi (read-out: IC50) and with Trypanosoma cruzi (read-out: pIC50 (converted)) were 790 nM and 794 nM, respectively.
As to `C/C(=N\Nc1nc(-c2ccc(C)cc2)cs1)c1ccccn1`, the CC50 at 96 h in data set [1] came to 4470 nM. In addition, in the data set with HepG2, the CC50 was more than 100000 nM. The IC50 in the data set with Trypanosoma cruzi (read-out: IC50) and with Trypanosoma cruzi (read-out: pIC50 (converted)) was 1700 nM in each case.
On to `C/C(=N\Nc1nc(-c2ccc(Br)cc2)cs1)c1ccccn1`, for which the CC50 at 96 h in data set [1] amounted to 3980 nM. The CC50 in the data set on HepG2 came out at 85100 nM. Besides, the IC50 with Trypanosoma cruzi (read-out: IC50) and with Trypanosoma cruzi (read-out: pIC50 (converted)) was 1000 nM in each case.
With `C/C(=N\Nc1nc(-c2ccc(Br)cc2)c(C)s1)c1ccccn1`, the CC50 at 96 h in data set [1] amounted to 2000 nM. In addition, the CC50 in the data set with HepG2 is more than 100000 nM. For the same compound, the IC50 in the data set with Trypanosoma cruzi (read-out: IC50) and in the data set on Trypanosoma cruzi (read-out: pIC50 (converted)) was 1350 nM throughout.
Take `C/C(=N\Nc1nc(-c2ccc(F)cc2)cs1)c1ccccn1`: the CC50 at 96 h in data set [1] turned out to be 4900 nM. Also, the CC50 with HepG2 was 91200 nM. Also, the IC50 in the data set on Trypanosoma cruzi (read-out: IC50) and with Trypanosoma cruzi (read-out: pIC50 (converted)) was 1320 nM in each case.
Take `COc1ccc(-c2csc(N/N=C(\C)c3ccccn3)n2)cc1`: the CC50 at 96 h in data set [1] was determined as 3470 nM. Besides, the CC50 in the data set with HepG2 is more than 100000 nM. The IC50 in the data set with Trypanosoma cruzi (read-out: IC50) and in the data set with Trypanosoma cruzi (read-out: pIC50 (converted)) was 2240 nM throughout.
On to `C/C(=N\Nc1nc(-c2ccc(Cl)cc2Cl)cs1)c1ccccn1`, for which the CC50 at 96 h in data set [1] stood at 2000 nM. The CC50 in the data set with HepG2 is more than 100000 nM. The IC50 in the data set with Trypanosoma cruzi (read-out: IC50) and in the data set on Trypanosoma cruzi (read-out: pIC50 (converted)) was 1550 nM in each case.
With `C/C(=N\Nc1nc(-c2ccc(Cl)c(Cl)c2)cs1)c1ccccn1`, the CC50 at 96 h in data set [1] amounted to 2340 nM. For the same compound, the CC50 in the data set on HepG2 was more than 100000 nM. In addition, the IC50 with Trypanosoma cruzi (read-out: IC50) and with Trypanosoma cruzi (read-out: pIC50 (converted)) was 1260 nM each time.
Turning to `C/C(=N\Nc1nc(-c2cccc([N+](=O)[O-])c2)cs1)c1ccccn1`, the CC50 at 96 h in data set [1] was found to be 3630 nM. The CC50 in the data set with HepG2 was more than 100000 nM. Further, the values for the IC50 in the data set with Trypanosoma cruzi (read-out: IC50) and with Trypanosoma cruzi (read-out: pIC50 (converted)) were 890 nM and 891 nM, respectively.
Consider `C/C(=N\Nc1nc(-c2ccc([N+](=O)[O-])cc2)cs1)c1ccccn1`, for which the CC50 at 96 h in data set [1] came to 20900 nM. The CC50 with HepG2 is more than 100000 nM. Besides, the IC50 in the data set on Trypanosoma cruzi (read-out: IC50) and with Trypanosoma cruzi (read-out: pIC50 (converted)) was 1260 nM throughout.
As for `C/C(=N\N=C1\SC(C)C(=O)N1c1ccccc1)c1ccc(Cl)c(Cl)c1` (stereo not given), the CC50 at 96 h in data set [1] was more than 50100 nM. The CC50 in the data set with HepG2 was more than 100000 nM. Further, the IC50 in the data set with Trypanosoma cruzi (read-out: IC50) is more than 50100 nM.
Turning to `C/C(=N\N=C1\SC(C(C)C)C(=O)N1c1ccccc1)c1ccc(Cl)c(Cl)c1` (stereo not given), in data set [1], the CC50 at 96 h was more than 50100 nM. Further, in the data set on HepG2, the CC50 was more than 100000 nM. In addition, the IC50 in the data set on Trypanosoma cruzi (read-out: IC50) is more than 50100 nM.
